Source: PubChem
HSF1 activator: increases HSF-1 driven luciferase reporter signal; NIH3T3-HGL HSF-1 luciferase reporter, MG132, 8 h; 100% = twice DMSO control signal; activation, % at 9 µM; 1.7% of 300,000 active;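 active = mean replicate activation of at least 50% with a set share of replicates each reaching 50%; inconclusive = only one of those two conditions met; inactive = mean below 50% and too few replicates reaching it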;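 note: 0% = median of the neutral control wells and 100% = twice that signal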
HSF1 inh: HSF1 inhibition; activity change, negative = inhibition, % at 7.5 µM (by protocol); AID 2098; 0.77% of 300,000 active; NIH3T3-HGL HSE-luciferase, MG132-induced, luminescence 8 h; hits give low values;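 active = more than half of replicate wells show activity change below -50%, luminescence cut by over half; inconclusive = some wells, but at most half, below -50%; inactive = no replicate well below -50%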;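 note: luciferase reports HSF-1 transcriptional activity via heat shock element; 0% = median of DMSO wells and -100% = zero luminescence signal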
HIF act: HIF pathway transcriptional activation; 0.32% of 300,000 active; U2OS HRE-luciferase reporter, luminescence; normalized: DMSO 0%, desferrioxamine 100%; activation, % at 7.5 µM (by protocol); AID 1910;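 active = mean activation of at least 10% of the iron chelator positive control signal, with at least half of replicates also reaching 10%; inconclusive = mean and replicate majority disagree about reaching 10%; inactive = mean and most replicates under 10%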
T cruzi inh: blocks replication of Trypanosoma cruzi. AID 1885. 1.4% of 300,000 active. T. cruzi beta-gal in NIH3T3, luminescence, 90 h. inhibition, % (concentration not given with the values);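 active = mean inhibition across valid replicates above about 55%, limit read from the data; inconclusive = mean below that limit but half or more replicates reach it; inactive = mean below it, under half of replicates reach it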;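 note: signal also drops with host cell toxicity which is not excluded here; 0% = plate median of DMSO wells and 100% = zero luminescence signal; higher percent means less beta-gal luminescence so fewer parasites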
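Assay system: NIH/3T3 fibroblasts plus reporter T. cruzi. Amount: NIH/3T3 cells, 5,000 per well. Buffer or medium: DMEM, 2% fetal bovine serum. Doses: compound pinned at 50 nL/well, DMSO. Schedule: ≥90 h infection period, 3 h prior cell attachment. Signal: luminescent β-galactosidase signal after 60 min lysis. Read-out: parasite load inhibition, %.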
Calb FLC: affects C. albicans growth with fluconazole; C. albicans CaCi-2 + fluconazole, Alamar Blue growth, 48 h; growth inhibition, % (no concentration beside the values); 0.57% of 300,000 active; AID 1979;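 active = growth inhibition above about 58% in most replicates, limit read from the data, passing the limit was not always enough; inconclusive = exactly half the replicates above a set limit; inactive = most replicates below a set limit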;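 note: all wells also contain fluconazole at 8 µg/ml as a sub-toxic cotreatment; 0% = median of DMSO wells and 100% = median of geldanamycin control wells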
* marks the source's active call; other numbers are inactive results; ? = inconclusive; nt = no result shown. The list is not random: actives were taken first. Their share in the collection is about 4.4%.

SMILES | HSF1 activator | HSF1 inh | HIF act | T cruzi inh | Calb FLC
COCC1CCCCN1C(=O)c1cc(COc2ccc3ncccc3c2)on1 (stereo not drawn) | -79 | -72* | 0 | -120 | 17
CC(=O)c1ccc(NC(=O)C(C)NCc2ccccc2Cl)cc1 (stereo not drawn) | 17 | 19 | 4 | 1 | -2
COc1ccc(-c2cn(Cc3ccc([N+](=O)[O-])cc3)nn2)cc1 | 16 | 7 | 1 | 0 | 16
COc1ccc(-c2nsc3c(N4CCCC4)ncnc23)cc1 | -51 | -55* | 0 | 1 | -15
Cc1cccc(C(CC(=O)O)NC(=O)C(F)(F)F)c1 (stereo not drawn) | -5 | 5 | 0 | -15 | -7
CCc1nnc(NS(=O)(=O)c2ccc(NC(=O)c3cc(Cl)ccc3OC)cc2)s1 | 9 | 9 | -34 | 10 | 16
O=c1c2ccccc2nc(N/N=C/c2ccc(O)cc2)n1O | 22 | -18 | 1 | -12 | -8
CC(=O)/C(=C/c1ccccc1)C(=O)Nc1ccccc1C | 55* | 31 | 0 | 4 | 17
CCOC(=O)c1c(C)n(C)c2ccc(O)c(CN3CCN(C)CC3)c12 | 56* | 29 | 1 | 3 | 40
COc1ccc2c(c1)c(C(C)=O)c(C)n2C | -14 | -6 | 0 | 11 | -1
COC(=O)c1ccc(N2CCC(c3cc(-c4ccc(OC)cc4)n[nH]3)CC2)c([N+](=O)[O-])c1 | -7 | -7 | 0 | 45 | ?
CN(C)c1ccc(/C=C(\C#N)c2ccccn2)cc1 | 39 | 39 | -1 | 20 | -3
Cc1cc(C)c(NC(=O)CNC(=O)Cc2sc(C)nc2-c2ccc(F)cc2)c(C)c1 | 9 | -1 | 0 | 4 | 0
CC(=O)Nc1cccc(NC(=O)c2ccco2)c1 | 5 | -4 | 0 | 2 | 4
COCCN(Cc1cn[nH]c1-c1ccc2cc(OC)ccc2c1)C(C)C | 56* | 38 | -7 | 65* | -5
CCc1nnc(NC(=O)c2ccc(COc3ccccc3)o2)s1 | 8 | -5 | 0 | -7 | 23
COc1ccc(CCNC(=O)CCC(=O)Nc2nnc(C(C)C)s2)cc1OC | 3 | -1 | 0 | 1 | -2
Cn1c(CCC(=O)OCC(=O)Nc2ccc(Oc3ccccc3)cc2)nc(=O)c2ccccc21 | 55* | 17 | 0 | -30 | 12
CCCn1c(O)c(C=Nc2ccccc2)sc1=S | 15 | 26 | 1 | 15 | -6
Cc1cnc(CNC(=O)c2ccc(OC3CCN(C(=O)C4CC4)CC3)cc2)cn1 | 7 | 6 | 0 | -3 | -10
CCOC(=O)Cn1nc(C)n(-c2ccc(F)cc2)c1=O | 10 | 2 | 0 | -8 | -1
O=C(Nc1ccccc1Cl)c1ccccc1Cl | 6 | -3 | 0 | 9 | -27
COC(=O)c1sc2nc(-c3ccco3)ccc2c1N | 56* | 39 | 2 | -3 | 6
CC/C(=N/NC(=O)CNc1ccc(Cl)cc1C)c1ccccc1 | 15 | 5 | 0 | 5 | -25
CCOc1ccc(-c2csc3ncn(-c4ccc(OC)cc4)c(=O)c23)cc1 | 8 | -11 | -1 | -5 | 5
SMILES | HSF1 activator | HSF1 inh | HIF act | T cruzi inh | Calb FLC
Clc1ccc(Nc2nc(-c3ccncc3)cs2)cc1 | 18 | 5 | 3 | 57* | 3
CCc1nc2ccc(C(=O)N3CCN(c4ccc([N+](=O)[O-])cc4)CC3)cc2nc1CC | 60* | 24 | -1 | 18 | 11
COc1ccc(NC(=S)N(CCc2ccc(OC)c(OC)c2)Cc2ccccn2)cc1 | 25 | 8 | 1 | -12 | -15
N#C/C(=C\c1ccc(/C=C(/C#N)c2nn(CCO)c(N)c2C#N)cc1)c1nn(CCO)c(N)c1C#N | -7 | 0 | 155* | -3 | -5
CCOC(=O)CSc1ccc(C(=O)NCCCN2CCOCC2)cc1[N+](=O)[O-] | -75 | -69* | -1 | 11 | -2
O=c1[nH]c(-c2ccccc2)nnc1-c1ccccc1 | 12 | 0 | 1 | -5 | 3
CCc1ccc(NC(=O)CSc2ccc(-c3cccnc3)nn2)cc1 | -81 | -76* | 1 | 1 | 0
COc1ccc(OCc2cccc(C(=O)Nn3cc([N+](=O)[O-])cn3)c2)cc1 | -60 | -54* | -2 | 10 | ?
N#C/C(=C\c1ccc(N2CCCCC2)c([N+](=O)[O-])c1)c1nn(-c2ccccc2)c(N)c1C#N | -6 | 1 | 0 | 62* | -8
CCOC(=O)C(=O)N1CCN(c2cc3c(cc2[N+](=O)[O-])n(C)c(=O)n3C)CC1 | -1 | 3 | 0 | 3 | -3
COc1ccc([N+](=O)[O-])cc1NC(=O)Cc1ccccc1Cl | 0 | -1 | 0 | -9 | -1
CCNC(=S)N/N=C/c1ccc(C(=O)O)cc1 | 39 | 2 | 0 | 0 | 3
Fc1ccc(COc2ccccc2CNCc2ccncc2)cc1 | 11 | 6 | 0 | 56* | -5
O=[N+]([O-])c1cc(/C=N\O)ccc1Oc1ccc(F)cc1 | 5 | -2 | 1 | 7 | 1
Cc1ccc2oc(=O)c3cnn(CC(=O)NC4CCN(Cc5ccccc5)CC4)c3c2c1 | 8 | -1 | -1 | 57* | -3
CCc1noc(C)c1C(=O)Nc1cc(S(=O)(=O)N2CCOCC2)ccc1OCC(F)(F)F | -8 | 3 | -1 | -1 | -6
[O-][n+]1cccc2c(Br)cc(Br)c(O)c21 | 6 | 7 | 0 | 6 | 109*
CCOc1ccc2c(c1)C(=NNC(=O)c1ccncc1)c1cc(OCC)ccc1-2 | 30 | 6 | 1 | 60* | 3
C=CCn1c(C)nc2c(sc3nc4c(cc32)COC(C)(C)C4)c1=O | 53* | 31 | 4 | -4 | 1
COCCNC(=O)Cn1cnc2c1c(=O)n(C)c(=O)n2C | 56* | 28 | 0 | -11 | -1
CCN(C(=O)c1cnc(NC(C)C)cc1C(F)(F)F)c1ccc(Cl)cc1Cl | 8 | 2 | 0 | 12 | 15
Cc1ccc(COc2ccc(/C=N/NC(=O)c3ccc(CN4CCOCC4)cc3)cc2)cc1 | 30 | 9 | 0 | 0 | -13
CCCOc1ccc(CNCCCOCC)cc1OC | -7 | -3 | 0 | 63* | 1
CCOC(=O)c1cnn(-c2ccc(C(F)(F)F)cn2)c1N | 61* | 32 | 3 | -6 | 1
Cc1cc(NC(c2cccnc2)c2ccc3cccnc3c2O)no1 (stereo not drawn) | 7 | -2 | 22* | 50 | -5
